High-throughput results as filed in PubChem BioAssay.
STAT1 blocker = inhibitors of IFN-gamma induced STAT1 signaling | NIH 3T3 STAT1-luciferase reporter, luminescence | AID 920 | 200,000 tested, 0.35% active | inhibition, % at 5.5 µM;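 active = inhibition above a set limit, the mean inhibition across all tested compounds plus 3 SD, cut at about 34% in these data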
STAT3 inh = inhibitors of IL-6 induced STAT3 signaling; U3A cells, IL-6 STAT3-luciferase reporter, luminescence; host cell line lacks STAT1; inhibition, % at 5.5 µM; 190,000 tested, 0.89% active;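 active = inhibition above the mean inhibition across all screened compounds plus 3 SD, cut at about 44% in these data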
STAT1 activator = activators of IFN-gamma induced STAT1 signaling; NIH 3T3 STAT1-luciferase reporter, luminescence; 100% = IFN-gamma alone, no compound; activation (% of control), % at 5.5 µM; 200,000 tested, 2.6% active; AID 932;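 active = activation above the screen-wide mean activation plus 3 SD, cut at about 130% in these data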
APP 5'UTR act = activates APP 5'UTR luciferase reporter | activation, % at 2 µM | 190,000 tested, 1% active | SH-SY5Y APP 5'UTR luciferase reporter, luminescence; zero percent = DMSO vehicle wells;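 active = activation above a set limit, based on mean plus 3 SD of controls, cut at about 140% in these data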
STAT3 act = increases IL-6 driven STAT3 reporter signal; U3A cells, IL-6 STAT3-luciferase reporter, luminescence; 100% = signal with IL-6 EC80 alone; activation (% of control), % at 5.6 µM; 190,000 tested, 0.91% active;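 active = activation above the screen-wide mean of compound activation plus 3 SD, cut at about 130% in these data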
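Test system: Human STAT1-deficient U3A cells with stable STAT3-luciferase reporter | Also added: Interleukin-6, 33 ng/mL | Timing: Compound pre-incubation 1 h before IL-6, then 6 h stimulation at 37 °C | Technique: Luciferase reporter luminescence | Read-out: Percent of IL-6-only median luminescence | Benchmarks: IL-6-only wells as 100% reference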
NF-kB expr up = NF-kB expression increase, human neuronal cells; 190,000 tested, 1.6% active; NF-kB reporter expression; stronger effect = higher value; fold change at 12.5 µM; AID 1239; in the data active = fold change above about 3.3
Hits are given with their value. Shown are actives, neighbours in structure and some others; about 4.9% of the full set was active somewhere.

`CN1CCC(=NNC(=O)CSc2ccc(Cl)cc2)CC1` gave STAT1 blocker inactive, STAT3 inh inactive, STAT1 activator inactive, APP 5'UTR act inactive, STAT3 act inactive and NF-kB expr up inactive.
O=C(CNS(=O)(=O)c1cccc(Cl)c1)Nc1ccc(-c2nc3ccccc3s2)cc1 was read as STAT1 blocker inactive, STAT3 inh inactive, STAT1 activator 145, APP 5'UTR act inactive, STAT3 act inactive and NF-kB expr up inactive.
Screening Cc1cccn2cc(-c3ccc(S(=O)(=O)N4CCCCC4)cc3)nc12 returned STAT1 blocker inactive, STAT3 inh inactive, STAT1 activator inactive, APP 5'UTR act inactive, STAT3 act inactive and NF-kB expr up inactive.
NC(=O)Nc1ccc2c(c1)OCCO2 was read as STAT1 blocker inactive, STAT3 inh inactive, STAT1 activator inactive, STAT3 act inactive and NF-kB expr up inactive.
`CC(C)CN1C(=O)C(=O)N(CC(=O)Nc2cc(Cl)ccc2Oc2ccccc2)C1=O` gave STAT1 blocker inactive, STAT3 inh inactive, STAT1 activator inactive, APP 5'UTR act inactive, STAT3 act inactive and NF-kB expr up inactive.
`Cc1ccc(NC(=S)c2nc3ccccc3[nH]2)cc1` gave STAT1 blocker inactive, STAT3 inh inactive, STAT1 activator inactive, APP 5'UTR act 193, STAT3 act inactive and NF-kB expr up 4.5.
CCN(CC)c1ccc(/C=N/N2CCN(Cc3ccccc3)CC2)c(O)c1 was read as STAT1 blocker inactive, STAT3 inh inactive, STAT1 activator inactive, APP 5'UTR act inactive, STAT3 act inactive and NF-kB expr up inactive.
Cc1ccc(/C=N/n2c(-c3cccs3)n[nH]c2=S)cc1 was read as STAT1 blocker inactive, STAT3 inh inactive, STAT1 activator inactive, APP 5'UTR act inactive, STAT3 act inactive and NF-kB expr up 4.1.
O=C(COc1ccc(Br)cc1Cl)c1ccc[nH]1 was read as STAT1 blocker inactive, STAT3 inh inactive, STAT1 activator 137, APP 5'UTR act inactive, STAT3 act inactive and NF-kB expr up inactive.
`COC(=O)c1c(NC(=O)C2CCCCC2C(=O)O)sc2c1CCCCC2` (centres undefined) gave STAT1 blocker inactive, STAT3 inh inactive, STAT1 activator 129.6, APP 5'UTR act inactive, STAT3 act inactive and NF-kB expr up inactive.
CCOC(=O)C1(CCCc2ccccc2)CCN(C(=O)CCOC)CC1 was read as STAT1 blocker inactive, STAT3 inh inactive, STAT1 activator inactive, APP 5'UTR act inactive, STAT3 act inactive and NF-kB expr up inactive.
For COc1ccc(S(=O)(=O)Nc2ccc(O)c3ccccc23)cc1 the results were STAT1 blocker inactive, STAT3 inh inactive, STAT1 activator inactive, APP 5'UTR act inactive, STAT3 act 134.2 and NF-kB expr up inactive.
Screening COC(=O)C1=C(CN2CCCc3ccccc32)NC(=O)NC1c1ccc(F)cc1 (centres undefined) returned STAT1 blocker 60, STAT3 inh 91, STAT1 activator inactive, APP 5'UTR act inactive, STAT3 act inactive and NF-kB expr up inactive.
`CCCCNC(=O)N(O)C1N(CCCC)C(=O)N(CC(=O)OC)C1(C)C` (centres undefined) gave STAT1 blocker inactive, STAT3 inh inactive, STAT1 activator inactive, APP 5'UTR act inactive, STAT3 act inactive and NF-kB expr up inactive.
COc1ccc(N(C(=O)c2ccco2)C(C(=O)NC2CCCCC2)c2cccs2)cc1OC (centres undefined) was read as STAT1 blocker inactive, STAT3 inh inactive, STAT1 activator inactive, APP 5'UTR act inactive, STAT3 act inactive and NF-kB expr up inactive.
`S=c1sc(SCCOc2ccccc2)nn1-c1ccccc1` gave STAT1 blocker inactive, STAT3 inh inactive, STAT1 activator inactive, APP 5'UTR act inactive, STAT3 act inactive and NF-kB expr up inactive.
`CCc1ccc(/C(C)=N\Nc2ccc([N+](=O)[O-])cc2)cc1` gave STAT1 blocker inactive, STAT3 inh inactive, STAT1 activator inactive, APP 5'UTR act inactive, STAT3 act inactive and NF-kB expr up inactive.
Screening CN(C)c1ccc(N=c2sc3ccccc3n2C)cc1 returned STAT1 blocker inactive, STAT3 inh inactive, STAT1 activator 138.0, APP 5'UTR act inactive, STAT3 act inactive and NF-kB expr up 4.6.
For Cc1nc2cc(NC(=O)NCCC3=CCCCC3)ccc2o1 the results were STAT1 blocker inactive, STAT3 inh inactive, STAT1 activator 132, APP 5'UTR act inactive, STAT3 act inactive and NF-kB expr up inactive.
For Brc1ccc(-c2ccc(/C=N/Nc3nc4ccccc4[nH]3)o2)cc1 the results were STAT1 blocker inactive, STAT3 inh inactive, STAT1 activator 138, APP 5'UTR act inactive, STAT3 act inactive and NF-kB expr up inactive.
For COc1ccc(NC(=O)/C=C/c2ccccc2)cn1 the results were STAT1 blocker inactive, STAT3 inh inactive, STAT1 activator 141.4, APP 5'UTR act inactive, STAT3 act inactive and NF-kB expr up inactive.
C=CCSc1nnc(CCCCCN2C(=O)c3cccc4cccc(c34)C2=O)o1 was read as STAT1 blocker inactive, STAT3 inh inactive, STAT1 activator inactive, APP 5'UTR act inactive, STAT3 act inactive and NF-kB expr up inactive.
Screening O=C(Nc1ccccc1)OCCCc1ccccc1 returned STAT1 blocker inactive, STAT3 inh inactive, STAT1 activator 140, APP 5'UTR act inactive, STAT3 act inactive and NF-kB expr up inactive.
For O=C(CSc1nnc(-c2ccccc2Cl)o1)Nc1ccc2c(c1)OCCO2 the results were STAT1 blocker inactive, STAT3 inh inactive, STAT1 activator inactive, APP 5'UTR act 140.9, STAT3 act inactive and NF-kB expr up inactive.
For COCCNC(=O)C1=NOC(Cn2cc(C#N)c(=O)n(C)c2=O)C1 (centres undefined) the results were STAT1 blocker inactive, STAT3 inh inactive, STAT1 activator inactive, APP 5'UTR act inactive, STAT3 act inactive and NF-kB expr up inactive.
`Cc1ccc(-c2cc(C(=O)N3CCCc4ccccc43)no2)cc1` gave STAT1 blocker inactive, STAT3 inh inactive, STAT1 activator 137, APP 5'UTR act inactive, STAT3 act inactive and NF-kB expr up inactive.
For COc1cc2c(cc1OC)-c1cc(N3CCCCCC3)nc(=O)n1CC2 the results were STAT1 blocker inactive, STAT3 inh inactive, STAT1 activator inactive, APP 5'UTR act inactive, STAT3 act inactive and NF-kB expr up inactive.
O=C(Nc1ccc(F)cc1F)c1csc(-c2cccs2)n1 was read as STAT1 blocker inactive, STAT3 inh inactive, STAT1 activator 135.1, APP 5'UTR act inactive, STAT3 act inactive and NF-kB expr up inactive.
`Cc1cc(C(=O)Nc2ccc3c(c2)OCCO3)c(C)o1` gave STAT1 blocker inactive, STAT3 inh inactive, STAT1 activator 130, APP 5'UTR act inactive, STAT3 act inactive and NF-kB expr up 4.6.
CCOC(=O)Cc1nc2ccccc2o1 was read as STAT1 blocker inactive, STAT3 inh inactive, STAT1 activator inactive, APP 5'UTR act inactive, STAT3 act inactive and NF-kB expr up inactive.
Screening O=C(NC(=S)Nc1ccc2c(c1)OCCO2)c1ccccc1F returned STAT1 blocker inactive, STAT3 inh inactive, STAT1 activator 149, APP 5'UTR act 159, STAT3 act inactive and NF-kB expr up 7.4.
Screening c1ccc(NC2=Nc3ccccc3CS2)cc1 returned STAT1 blocker inactive, STAT3 inh inactive, STAT1 activator 138, APP 5'UTR act inactive, STAT3 act inactive and NF-kB expr up 3.6.
Screening O=C(CCCCO)CCCCCCCC[C@H]1N[C@H](CO)[C@H](O)[C@@H]1O[C@@H]1O[C@H](CO)[C@@H](O)[C@H](O)[C@H]1O returned STAT1 blocker inactive, STAT3 inh inactive, STAT1 activator inactive, APP 5'UTR act inactive, STAT3 act inactive and NF-kB expr up inactive.
